Measured values published in ChEMBL document CHEMBL1123468, “Synthesis and antiviral activity of (E)-5-(2-bromovinyl)uracil and (E)-5-(2-bromovinyl)uridine” (1986).
≈ marks a conversion by molar mass, not a printed value.

Assays:
BSC-1 = experiment: The compound was tested for its antiviral activity against HSV-1 (KOS) virus in BS-C-1A cell line; format: functional, Cercopithecidae; details: Chlorocebus aethiops
Procedure, shortened: (§1)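 Virus-induced cytopathogenicity in cell culture, scored microscopically. The value is the minimum concentration that cuts viral cytopathogenicity by 50%. Normal cell morphology was also checked microscopically at up to 400 μg/mL.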

E6SM [1] = experiment: The compound was tested for its antiviral activity against HSV-1 (KOS) virus in E6SM cell line; format: functional; details: Homo sapiens; procedure, shortened: as §1
E6SM [2] = experiment: The concentration required to reduce the cytopathogenicity of HSV-1 (KOS) in E6SM cell culture by 50% in presence of 100 ug/mL dThd; format: functional; details: Homo sapiens
Procedure, shortened: (§2)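 E6SM cells infected with HSV-1 (KOS), with dThd added to the culture medium at the stated concentration. The value is the minimum concentration that reduces viral cytopathogenicity by 50%.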

E6SM [3] = experiment: The concentration required to reduce the cytopathogenicity of HSV-1 (KOS) in E6SM cell culture by 50% in presence of 100 ug/mL of Urd; format: functional; details: Homo sapiens
Procedure, shortened: (§3)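 E6SM cells infected with HSV-1 (KOS), with Urd or dUrd added alone or together with 6-aminothymine (50 μg/mL). The value is the minimum concentration that reduces viral cytopathogenicity by 50%.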

E6SM [4] = experiment: The concentration required to reduce the cytopathogenicity of HSV-1 (KOS) in E6SM cell culture by 50% in presence of 100 ug/mL of Urd and 50 ug/mL of 6-aminothymine; format: functional; details: Homo sapiens; procedure, shortened: as §3
E6SM [5] = experiment: The concentration required to reduce the cytopathogenicity of HSV-1 (KOS) in E6SM cell culture by 50% in presence of 100 ug/mL of dUrd; format: functional; details: Homo sapiens; procedure, shortened: as §3
E6SM [6] = experiment: The concentration required to reduce the cytopathogenicity of HSV-1 (KOS) in E6SM cell culture by 50% in presence of 100 ug/mL of dUrd and 50 ug/mL of 6-aminothymine; format: functional; details: Homo sapiens; procedure, shortened: as §3
E6SM [7] = experiment: The compound was tested for its antiviral activity against HSV-1 (F) virus in E6SM cell culture; format: functional; details: Homo sapiens; procedure, shortened: as §1
E6SM [8] = experiment: The compound was tested for its antiviral activity against HSV-1 (McIntyre) virus in E6SM cell culture; format: functional; details: Homo sapiens; procedure, shortened: as §1
E6SM [9] = experiment: The compound was tested for its antiviral activity against HSV-2 (196) virus in E6SM cell culture; format: functional; details: Homo sapiens; procedure, shortened: as §1
E6SM [10] = experiment: The compound was tested for its antiviral activity against HSV-2 (Lyons) virus in E6SM cell culture; format: functional; details: Homo sapiens; procedure, shortened: as §1
E6SM [11] = experiment: The compound was tested for its antiviral activity against TK-HSV-1 (B2006) virus in E6SM cell culture; format: functional; details: Homo sapiens; procedure, shortened: as §1
E6SM [12] = experiment: The compound was tested for its antiviral activity against vaccinia virus in E6SM cell culture; format: functional; details: Homo sapiens; procedure, shortened: as §1
E6SM [13] = experiment: The compound was tested for its antiviral activity against vesicular stomatitis virus in E6SM cell culture; format: functional; details: Homo sapiens; procedure, shortened: as §1
E6SM [14] = experiment: The concentration required to reduce the cytopathogenicity of HSV-1 (KOS) in E6SM cell culture by 50% in absence of Urd; format: functional; details: Homo sapiens; procedure, shortened: as §3
E6SM [15] = experiment: The concentration required to reduce the cytopathogenicity of HSV-1 (KOS) in E6SM cell culture by 50% in absence of dUrd; format: functional; details: Homo sapiens; procedure, shortened: as §3
E6SM [16] = experiment: The concentration required to reduce the cytopathogenicity of HSV-1 (KOS) in E6SM cell culture by 50% in presence of 1 ug/mL dThd; format: functional; details: Homo sapiens; procedure, shortened: as §2
E6SM [17] = experiment: The concentration required to reduce the cytopathogenicity of HSV-1 (KOS) in E6SM cell culture by 50% in presence of 1 ug/mL of Urd and 50 ug/mL of 6-aminothymine; format: functional; details: Homo sapiens; procedure, shortened: as §3
E6SM [18] = experiment: The concentration required to reduce the cytopathogenicity of HSV-1 (KOS) in E6SM cell culture by 50% in presence of 1 ug/mL of dUrd; format: functional; details: Homo sapiens; procedure, shortened: as §3
E6SM [19] = experiment: The concentration required to reduce the cytopathogenicity of HSV-1 (KOS) in E6SM cell culture by 50% in presence of 1 ug/mL of dUrd and 50 ug/mL of 6-aminothymine; format: functional; details: Homo sapiens; procedure, shortened: as §3
E6SM [20] = experiment: The concentration required to reduce the cytopathogenicity of HSV-1 (KOS) in E6SM cell culture by 50% in presence of 10 ug/mL dThd; format: functional; details: Homo sapiens; procedure, shortened: as §2
E6SM [21] = experiment: The concentration required to reduce the cytopathogenicity of HSV-1 (KOS) in E6SM cell culture by 50% in presence of 10 ug/mL of Urd; format: functional; details: Homo sapiens; procedure, shortened: as §3
E6SM [22] = experiment: The concentration required to reduce the cytopathogenicity of HSV-1 (KOS) in E6SM cell culture by 50% in presence of 10 ug/mL of Urd and 50 ug/mL of 6-aminothymine,; format: functional; details: Homo sapiens; procedure, shortened: as §3
E6SM [23] = experiment: The concentration required to reduce the cytopathogenicity of HSV-1 (KOS) in E6SM cell culture by 50% in presence of 3 ug/mL dThd; format: functional; details: Homo sapiens; procedure, shortened: as §2
E6SM [24] = experiment: The concentration required to reduce the cytopathogenicity of HSV-1 (KOS) in E6SM cell culture by 50% in presence of 30 ug/mL dThd; format: functional; details: Homo sapiens
Procedure, shortened: (§4)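 Thymidine (dThd) was added to the E6SM culture medium alongside the test compound, and cells were infected with HSV-1 strain KOS. The endpoint is the minimum inhibitory concentration that reduces viral cytopathogenicity by 50%. The cytopathogenicity inhibition procedure follows the earlier-described method.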

E6SM [25] = experiment: The concentration required to reduce the cytopathogenicity of HSV-1 (KOS) in E6SM cell culture by 50% in presence of 300 ug/mL dThd; format: functional; details: Homo sapiens; procedure, shortened: as §4
E1 SM = experiment: The compound was tested for its antiviral activity against HSV-1 (KOS) virus in E1SM cell line; format: functional, Homo sapiens; procedure, shortened: as §1
E6SM [26] = experiment: The concentration required to reduce the cytopathogenicity of HSV-1 (KOS) in E6SM cell culture by 50% in presence of 10 ug/mL of dUrd; format: functional; details: Homo sapiens; procedure, shortened: as §3
HSF (VGS) = experiment: The compound was tested for its antiviral activity against HSV-1 (KOS) virus in HSF (VGS) cell line; format: functional; details: Homo sapiens; procedure, shortened: as §1
Mo = experiment: The compound was tested for its antiviral activity against HSV-1 (KOS) virus in MO cell line; format: functional; details: Homo sapiens; procedure, shortened: as §1
PRK = experiment: The compound was tested for its antiviral activity against HSV-1 (KOS) virus in PRK cell line; format: functional; details: Oryctolagus cuniculus
Procedure, shortened: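 Primary rabbit kidney cells infected with HSV-1 (KOS). The value is the minimum concentration that cuts viral cytopathogenicity by 50%. Cytotoxicity was judged as microscopically detectable alteration of cell morphology at up to 400 μg/mL.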

T-21 (LR) = experiment: The compound was tested for its antiviral activity against HSV-1 (KOS) virus in T-21 (LR) cell line; format: functional; details: Homo sapiens; procedure, shortened: as §1
E6SM [27] = experiment: The concentration required to reduce the cytopathogenicity of HSV-1 (KOS) in E6SM cell culture by 50% in presence of 10 ug/mL of dUrd and 50 ug/mL of 6-aminothymine; format: functional; details: Homo sapiens; procedure, shortened: as §3
E6SM [28] = experiment: The concentration required to reduce the cytopathogenicity of HSV-1 (KOS) in E6SM cell culture by 50% in presence of 1 ug/mL of Urd; format: functional; details: Homo sapiens; procedure, shortened: as §3
BALB/3T3 = experiment: The compound was tested for its antiviral activity against HSV-1 (KOS) virus in BALB/3T3 cell line; details: Mus musculus

SMILES	MIC50 (BSC-1) [µg/mL]	MIC50 (E6SM [1]) [µg/mL]	MIC50 (E6SM [2]) [µg/mL]	MIC50 (E6SM [3]) [µg/mL]	MIC50 (E6SM [4]) [µg/mL]	MIC50 (E6SM [5]) [µg/mL]	MIC50 (E6SM [6]) [µg/mL]	MIC50 (E6SM [7]) [µg/mL]	MIC50 (E6SM [8]) [µg/mL]	MIC50 (E6SM [9]) [µg/mL]	MIC50 (E6SM [10]) [µg/mL]	MIC50 (E6SM [11]) [µg/mL]	MIC50 (E6SM [12]) [µg/mL]	MIC50 (E6SM [13]) [µg/mL]	MIC50 (E6SM [14]) [µg/mL]	MIC50 (E6SM [15]) [µg/mL]	MIC50 (E6SM [16]) [µg/mL]	MIC50 (E6SM [17]) [µg/mL]	MIC50 (E6SM [18]) [µg/mL]	MIC50 (E6SM [19]) [µg/mL]	also measured
O=c1[nH]c(=O)n([C@H]2C[C@H](O)[C@@H](CO)O2)cc1/C=C/Br [BRIVUDINE]	0.2 (≈ 0.6 µM)	0.02 (≈ 0.06 µM)	300	0.02	0.02	0.2	0.2	0.02 (≈ 0.06 µM)	0.02 (≈ 0.06 µM)	10 (≈ 30 µM)	4 (≈ 12 µM)	40 (≈ 120 µM)	7 (≈ 21 µM)	> 400	0.02 (≈ 0.06 µM)	0.02 (≈ 0.06 µM)	0.02	0.02	0.01	0.01	MIC50 (E6SM [20]): 0.4 µg/mL; MIC50 (E6SM [21]): 0.04 µg/mL; MIC50 (E6SM [22]): 0.04 µg/mL; MIC50 (E6SM [23]): 0.02 µg/mL; MIC50 (E6SM [24]): 70 µg/mL; MIC50 (E6SM [25]): > 400 µg/mL; MIC50 (E1 SM): 0.02 µg/mL (≈ 0.06 µM); MIC50 (E6SM [26]): 0.02 µg/mL; MIC50 (HSF (VGS)): 0.04 µg/mL (≈ 0.12 µM); MIC50 (Mo): 0.007 µg/mL (≈ 0.021 µM); MIC50 (PRK): 0.007 µg/mL (≈ 0.021 µM); MIC50 (T-21 (LR)): 0.02 µg/mL (≈ 0.06 µM); MIC50 (E6SM [27]): 0.02 µg/mL; MIC50 (E6SM [28]): 0.04 µg/mL; MIC50 (BALB/3T3): 0.1 µg/mL (≈ 0.3 µM)
Oc1ncc(/C=C/Br)c(O)n1	> 400	7 (≈ 32.3 µM)	> 400	4	> 400	0.7	7	4 (≈ 18.4 µM)	4 (≈ 18.4 µM)	> 400	> 400	> 200	> 400	> 400	4 (≈ 18.4 µM)	7 (≈ 32.3 µM)	7	> 400	10	> 400	MIC50 (E6SM [20]): 70 µg/mL; MIC50 (E6SM [21]): 7 µg/mL; MIC50 (E6SM [22]): > 400 µg/mL; MIC50 (E6SM [23]): 4 µg/mL; MIC50 (E6SM [24]): > 400 µg/mL; MIC50 (E6SM [25]): > 400 µg/mL; MIC50 (E1 SM): 7 µg/mL (≈ 32.3 µM); MIC50 (E6SM [26]): 0.7 µg/mL; MIC50 (HSF (VGS)): 7 µg/mL (≈ 32.3 µM); MIC50 (Mo): > 400 µg/mL; MIC50 (PRK): > 400 µg/mL; MIC50 (T-21 (LR)): 7 µg/mL (≈ 32.3 µM); MIC50 (E6SM [27]): 10 µg/mL; MIC50 (E6SM [28]): 2 µg/mL; MIC50 (BALB/3T3): > 400 µg/mL
